Where a SMILES comes first, the peptide text is derived from it. [ ]: non-standard residue; d: D form. Phe(3,4-Cl2) = N[C@@H](Cc1ccc(Cl)c(Cl)c1)C(=O)O; Cha = N[C@@H](CC1CCCCC1)C(=O)O
How the values were obtained:
[1] = Binding affinity to Escherichia coli DNA sliding clamp protein expressed in Escherichia coli BL21(DE3) pLys at 25 degC by ITC assay
Method in brief: (§1)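 iTC200 calorimetry at 25 °C. Peptide (200–600 μM) was titrated in 2 μL injections into clamp (20–60 μM), with peptide/SC ratio 10, in 10 mM Hepes pH 7.4, 0.15 M NaCl, 3 mM EDTA. Data were corrected against peptide-into-buffer controls and fit for N, KD, ΔH and ΔS. At least two experiments.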

[2] = Binding affinity to Bacillus subtilis DNA sliding clamp protein expressed in Escherichia coli BL21(DE3) pLys by SPR assay
Method in brief: (§2)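 Competition SPR at 25 °C in Hepes 10 mM pH 7.4, 0.15 M NaCl, 3 mM EDTA. Clamp (0.25 μM) was preincubated with challenger peptide (1.5 nM to 100 μM), then injected over a chip carrying immobilized P1 peptide (Pol IV C-terminal heptamer). IC50 was taken from inhibition of clamp/P1 binding.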

[3] = Binding affinity to Pseudomonas aeruginosa DNA sliding clamp protein expressed in Escherichia coli BL21(DE3) pLys at 30 degC by ITC assay
Method in brief: (§3)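 ITC at 30 °C. Peptide (200–600 μM) was injected stepwise (2 μL) into clamp solution (20–60 μM), with peptide/SC ratio 10, in Hepes 10 mM pH 7.4, NaCl 0.15 M, EDTA 3 mM. Peptide-into-buffer controls were subtracted, and N, KD, ΔH and ΔS were derived. Performed at least twice.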

[4] = Binding affinity to Bacillus subtilis DNA sliding clamp protein expressed in Escherichia coli BL21(DE3) pLys at 30 degC by ITC assay; method in brief: as §3
[5] = Binding affinity to Staphylococcus aureus DNA sliding clamp protein expressed in Escherichia coli BL21(DE3) pLys by SPR assay; method in brief: as §2
[6] = Binding affinity to Escherichia coli DNA sliding clamp protein expressed in Escherichia coli BL21(DE3) pLys at 30 degC by ITC assay; method in brief: as §3
[7] = Binding affinity to Bacillus subtilis DNA sliding clamp protein expressed in Escherichia coli BL21(DE3) pLys at 25 degC by ITC assay; method in brief: as §1
[8] = Binding affinity to Escherichia coli DNA sliding clamp protein expressed in Escherichia coli BL21(DE3) pLys by SPR assay; method in brief: as §2
[9] = Binding affinity to Staphylococcus aureus DNA sliding clamp protein expressed in Escherichia coli BL21(DE3) pLys at 30 degC by ITC assay; method in brief: as §3
[10] = system: Bacillus subtilis; assay: Binding affinity to Bacillus subtilis DNA sliding clamp protein expressed in Escherichia coli BL21(DE3) pLys assessed as association constant at 25 degC by SPR assay
Method in brief: (§4)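 Biacore SPR at 25 °C in 10 mM Hepes pH 7.4, 0.15 M NaCl, 3 mM EDTA. The E. coli Pol IV C-terminal heptamer (P1) was immobilized, and the clamp (Ni-NTA then MonoQ purified) was injected at 0.125–2 μM at 50 μL/min. After background subtraction, data were fit to a 1:1 Langmuir model to give KA.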

[11] = Binding affinity to Mycobacterium tuberculosis DNA sliding clamp protein expressed in Escherichia coli BL21(DE3) pLys at 25 degC by SPR assay
Method in brief: (§5)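 SPR competition at 25 °C in Hepes 10 mM pH 7.4, 0.15 M NaCl, 3 mM EDTA. Clamp (0.25 μM) preincubated with challenger peptide (1.5 nM to 100 μM), then injected over a chip loaded with P1 peptide. IC50 taken from inhibition of clamp/P1 binding; at least three independent experiments.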

[12] = system: Escherichia coli; assay: Binding affinity to Escherichia coli DNA sliding clamp protein expressed in Escherichia coli BL21(DE3) pLys assessed as association constant at 25 degC by SPR assay; method in brief: as §4
[13] = Binding affinity to Pseudomonas aeruginosa DNA sliding clamp protein expressed in Escherichia coli BL21(DE3) pLys at 25 degC by SPR assay; method in brief: as §2
[14] = Binding affinity to Escherichia coli DNA sliding clamp protein expressed in Escherichia coli BL21(DE3) pLys at 25 degC by SPR assay; method in brief: as §2
[15] = Binding affinity to Bacillus subtilis DNA sliding clamp protein expressed in Escherichia coli BL21(DE3) pLys at 25 degC by SPR assay; method in brief: as §2
[16] = system: Pseudomonas aeruginosa; assay: Binding affinity to Pseudomonas aeruginosa DNA sliding clamp protein expressed in Escherichia coli BL21(DE3) pLys assessed as association constant at 25 degC by SPR assay; method in brief: as §4
[17] = system: Mycobacterium tuberculosis; assay: Binding affinity to Mycobacterium tuberculosis DNA sliding clamp protein expressed in Escherichia coli BL21(DE3) pLys assessed as association constant at 25 degC by SPR assay
Method in brief: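 Direct SPR binding at 25 °C in 10 mM Hepes pH 7.4, 0.15 M NaCl, 3 mM EDTA. Ni-NTA/MonoQ-purified clamp (0.125−2 μM) injected at 50 μL/min over immobilized P1, the E. coli Pol IV C-terminal heptamer. Background subtracted; 1:1 Langmuir fit gives KA.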

[18] = system: Staphylococcus aureus; assay: Binding affinity to Staphylococcus aureus DNA sliding clamp protein expressed in Escherichia coli BL21(DE3) pLys assessed as association constant at 25 degC by SPR assay; method in brief: as §4
[19] = Binding affinity to Staphylococcus aureus DNA sliding clamp protein expressed in Escherichia coli BL21(DE3) pLys at 25 degC by SPR assay; method in brief: as §2
[20] = Binding affinity to Mycobacterium tuberculosis DNA sliding clamp protein expressed in Escherichia coli BL21(DE3) pLys by SPR assay; method in brief: as §5
[21] = Binding affinity to Mycobacterium tuberculosis DNA sliding clamp protein expressed in Escherichia coli BL21(DE3) pLys at 25 degC by ITC assay
Method in brief: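 ITC at 25 °C. Peptide (200−600 μM) titrated in 2 μL injections into clamp (20−60 μM) at a peptide/clamp ratio of 10, in 10 mM Hepes pH 7.4, 0.15 M NaCl, 3 mM EDTA. Corrected using peptide-into-buffer controls. N, KD, ΔH and ΔS fitted; at least two experiments.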

[22] = Binding affinity to Pseudomonas aeruginosa DNA sliding clamp protein expressed in Escherichia coli BL21(DE3) pLys at 25 degC by ITC assay
Method in brief: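 His-tagged P. aeruginosa (PAO1) dnaN clamp from pET-15b, IPTG 0.1 mM at 28 °C overnight; Ni-NTA then MonoQ purified, ultracentrifuged. Peptide (200–600 μM) titrated in 2 μL injections into clamp (20–60 μM), peptide/clamp ratio 10, in 10 mM Hepes pH 7.4, 0.15 M NaCl, 3 mM EDTA. Heat of peptide into buffer subtracted; KD, N, ΔH, ΔS fitted; at least two runs.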

[23] = Binding affinity to Pseudomonas aeruginosa DNA sliding clamp protein expressed in Escherichia coli BL21(DE3) pLys by SPR assay; method in brief: as §2

## CC(=O)N[C@@H](CCC(N)=O)C(=O)N[C@@H](CC1CCCCC1)C(=O)N[C@@H](CC(=O)O)C(=O)N[C@@H](CC(C)C)C(=O)N[C@@H](Cc1ccccc1)C(=O)O (Ac-Q[Cha]DLF-OH)
[1]
  Kd: 0.23 µM
[2]; read-out: IC50
  IC50: 2.1 µM
[3]
  Kd: 0.64 µM
[4]
  Kd: 8.2 µM
[5]; read-out: IC50
  IC50: 1.54 µM
[6]
  Kd: 1 µM
[7]
  Kd: 12.3 µM
[8]
  IC50: 0.17 µM
[9]
  Kd: 29 µM

## H-RQLVLGL-OH
[10]
  KA: 3.5 ×10⁶ /M
[11]
  Kd: 0.24 µM
[12]
  KA: 4.2 ×10⁶ /M
[13]
  Kd: 0.58 µM
[14]
  Kd: 0.23 µM
[15]
  Kd: 0.29 µM
[16]
  KA: 1.7 ×10⁶ /M
[17]
  KA: 4.6 ×10⁶ /M
[18]
  KA: 4.1 ×10⁶ /M
[19]
  Kd: 0.25 µM

## CC(=O)N[C@@H](CCC(N)=O)C(=O)N[C@@H](CC1CCCCC1)C(=O)N[C@@H](CC(=O)O)C(=O)N[C@@H](CC(C)C)C(=O)N[C@@H](Cc1ccc(Cl)c(Cl)c1)C(=O)O (Ac-Q[Cha]DL[Phe(3,4-Cl2)]-OH)
[1]
  Kd: 0.05 µM
[2]
  IC50: Not Active
[5]
  IC50: Not Active
[20]
  IC50: 0.85 µM
[21]
  Kd: 0.75 µM
[22]
  Kd: 0.099 µM
[8]
  IC50: 0.08 µM
[23]
  IC50: 0.14 µM

Source: ChEMBL document CHEMBL3351841, “Differential modes of peptide binding onto replicative sliding clamps from various bacterial origins” (J Med Chem, 2014)
